Activity calls are given as the source filed them. The rule behind the calls is not given here.
Assays:
PC-12 [1] = assay: Induction of NGF-mediated neutrite outgrowth of rat PC12 cells after 96 hrs by phase contrast microscopic analysis; type: functional, cell-based; conditions: for EC50: PC-12, 96 h
How it was run: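 PC12 cells grown at 37 °C in DMEM with 5% heat-inactivated FBS and 5% horse serum, dissociated with 1 mM EGTA in PBS, seeded on poly-L-lysine (3 × 10^4 cells/well). After 24 h, switched to 1% FBS/1% HS medium with NGF 20 ng/mL plus test concentrations. Scored as % neurite-bearing cells; EC50 by regression; triplicate.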

PC-12 [2] = assay: Induction of neutrite outgrowth of rat PC12 cells after 96 hrs in absence of NGF by phase contrast microscopic analysis; type: functional, cell-based
How it was run: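 Poly-L-lysine-seeded PC12 cells (3 × 10^4 cells/well) in 1% FBS/1% horse serum test medium with graded compound concentrations for 96 h. Neurites at least one cell-body diameter counted as neurite-bearing under phase contrast. At least 100 cells per field, three fields per well, six wells per sample. Result expressed as percentage of total cells.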

| SMILES | EC50 (PC-12 [1]) [µM] | Activity (PC-12 [1]) | Activity (PC-12 [2]) |
| --- | --- | --- | --- |
| CC(C)=CCC[C@](C)(O)[C@H]1CC[C@@]2(C)[C@@H]3CC=C4[C@@H](C[C@H](O)C(=O)C4(C)C)[C@]3(C)C(=O)C[C@]12C | 10 |  |  |
| CC(C)=CCC[C@](C)(O)[C@H]1CC[C@@]2(C)[C@@H]3CC=C4[C@@H](CCC(=O)C4(C)C)[C@]3(C)C(=O)C[C@]12C | > 50 |  |  |
| CC(C)(O)/C=C/C(=O)[C@](C)(O)[C@H]1CC[C@@]2(C)[C@@H]3CC=C4[C@@H](C[C@H](O)C(=O)C4(C)C)[C@]3(C)C(=O)C[C@]12C | > 50 |  |  |
| C=CC(=C)CC[C@]1(C)[C@H](C)C[C@H](OC)[C@@]23C(=C[C@@H](OC(C)=O)C[C@@H]12)[C@@H](OC(=O)CCC)O[C@@H]3OC(C)=O | 5.2 |  |  |
| C=CC(=C)CC[C@]1(C)[C@H](C)C[C@H](OC)[C@@]23C(=C[C@@H](O)C[C@@H]12)[C@@H](OC)O[C@H]3OC(C)=O | 8.3 |  |  |
| CC(=O)[C@H]1CC[C@@]2(C)[C@@H]3CC=C4[C@@H](C[C@H](O)C(=O)C4(C)C)[C@]3(C)C(=O)C[C@]12C | > 50 |  |  |
| C=C(C)[C@@H](C)C[C@@H](O)[C@@H](C)[C@H]1CC[C@@]2(C)[C@@H]3CCC4=C(C[C@]35O[C@@H]5C[C@]12C)C(=O)C[C@H](O)C4(C)C | > 50 |  |  |
| CC(C)=CCC(=O)[C@](C)(O)[C@H]1CC[C@@]2(C)[C@@H]3CC=C4[C@@H](C[C@H](O)C(=O)C4(C)C)[C@]3(C)C(=O)C[C@]12C |  | inactive | inactive |
| C=CC(=C)CC[C@]1(C)[C@H](C)C[C@H](OC)[C@@]23C(=C[C@H](O)C[C@@H]12)[C@@H](OC)O[C@@H]3OC(C)=O | 2.9 |  |  |
| C=CC(=C)CC[C@]1(C)[C@H](C)C[C@H](OC)[C@@]23C(=C[C@@H](O)C[C@@H]12)[C@@H](OC)O[C@H]3OC | 5.4 |  |  |
